ChEMBL document CHEMBL1122744, “2-Chloroethyl (methylsulfonyl)methanesulfonate and related (methylsulfonyl)methanesulfonates. Antineoplastic activity in vivo” (J Med Chem, 1984)

Assays:
Mus musculus [1] = experiment: Mortality by day 5 expressed as number of mice died to the total treated at dose 25 mg/kg in exp2; 0/6; assay type: ADME, organism-based; design: dose 25 mg/kg; settings: in vivo
[2] = Ratio of number of 60-day survivors to the total treated mice at dose 100 mg/kg in exp2; 0/6; assay type: functional
Mus musculus [3] = experiment: Change in weight by day 5, obtained by subtracting treated groups of animals minus control groups of animals at dose 100 mg/kg in exp2*-mortality was 5/6 by day 7; assay type: functional
How it was run: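 Mice were inoculated ip with 10^6 P388 leukemia cells on day 0 and weighed 19–22 g that day. Compound was given ip once daily on days 1–5, within about 5 min of preparing the solution or suspension, to groups of six (occasionally five). Thirty inoculated untreated mice served as controls. The value is the average weight change of treated mice minus that of controls on day 5.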

[4] = Ratio of median survival times for non-survivors at dose 25 mg/kg in exp2; assay type: functional
How it was run: (§1)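 Mice were inoculated ip with 10^6 P388 leukemia cells on day 0. Groups of six (occasionally five) were dosed ip qd on days 1–5 with fresh suspensions; 30 mice served as untreated controls. Deaths were recorded daily up to day 60. T/C% compares the median survival of treated non-survivors (<60 days) with the control median. Medians used grouped data when there were no 30-day survivors, otherwise ungrouped data. t = toxic.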

Mus musculus [5] = experiment: Change in weight by day 5, obtained by subtracting treated groups of animals minus control groups of animals at dose 200 mg/kg in exp1.; assay type: functional
How it was run: (§2)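 Mice were inoculated ip with 10^6 P388 leukemia cells on day 0, when treated and control mice weighed 19–22 g. Treatment was given ip once daily on days 1–5, within about 5 min of preparing the solution or suspension. Groups of six (occasionally five) were treated, with 30 untreated inoculated mice as controls. The day-5 weight change is the mean treated change minus the mean control change.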

Mus musculus [6] = experiment: Mortality by day 5 expressed as number of mice died to the total treated at dose 50 mg/kg in exp1; 0/6; assay type: ADME, organism-based; design: dose 50 mg/kg; settings: in vivo
[7] = Ratio of median survival times for non-survivors at dose 100 mg/kg in exp1; assay type: functional; design: unit: %; how it was run: as §1
Mus musculus [8] = experiment: Mortality by day 5 expressed as number of mice died to the total treated at dose 200 mg/kg in exp1; 5/6; assay type: ADME, organism-based; design: dose 200 mg/kg; settings: in vivo
Mus musculus [9] = experiment: Change in weight by day 5, obtained by subtracting treated groups of animals minus control groups of animals at dose 25 mg/kg in exp2; assay type: functional; how it was run: as §2
Mus musculus [10] = experiment: Mortality by day 5 expressed as number of mice died to the total treated at dose 100 mg/kg in exp2; 2/6; assay type: ADME, organism-based; design: dose 100 mg/kg; settings: in vivo
[11] = Median survival time of the treated control groups, in which there are no 30-day survivors at dose 50 mg/kg in exp2; assay type: functional
[12] = Median survival time of the untreated control groups, in which there are no 30-day survivors at dose 25 mg/kg in exp2; assay type: functional
Mus musculus [13] = experiment: Change in weight by day 5, obtained by subtracting treated groups of animals minus control groups of animals at dose 50 mg/kg in exp2; assay type: functional; how it was run: as §2
Mus musculus [14] = experiment: Change in weight by day 5, obtained by subtracting treated groups of animals minus control groups of animals at dose 50 mg/kg in exp1.; assay type: functional; how it was run: as §2
Mus musculus [15] = experiment: Median survival time of the treated control groups, in which there are no 30-day survivors at dose 100 mg/kg in exp2; assay type: functional
[16] = Ratio of median survival times for non-survivors at dose 100 mg/kg in exp2; assay type: functional; how it was run: as §1
[17] = Median survival time of the untreated control groups, in which there are no 30-day survivors at dose 50 mg/kg in exp1; assay type: functional
Mus musculus [18] = experiment: Median survival time of the treated control groups, in which there are no 30-day survivors at dose 25 mg/kg in exp2; assay type: functional
Mus musculus [19] = experiment: Mortality by day 5 expressed as number of mice died to the total treated at dose 25 mg/kg in exp1; 0/6; assay type: ADME, organism-based; design: dose 25 mg/kg; settings: in vivo
Mus musculus [20] = experiment: Median survival time of the untreated control groups, in which there are no 30-day survivors at dose 100 mg/kg in exp2; assay type: functional
[21] = Ratio of median survival times for non-survivors at dose 25 mg/kg in exp1; assay type: functional
Mus musculus [22] = experiment: Median survival time of the treated control groups, in which there are no 30-day survivors at dose 12 mg/kg in exp2; assay type: functional
[23] = Ratio of number of 60-day survivors to the total treated mice at dose 100 mg/kg in exp1; 0/6; assay type: functional
Mus musculus [24] = experiment: Change in weight by day 5, obtained by subtracting treated groups of animals minus control groups of animals at dose 100 mg/kg in exp1.; assay type: functional; how it was run: as §2
[25] = Ratio of median survival times for non-survivors at dose 12 mg/kg in exp2; assay type: functional; how it was run: as §1
Mus musculus [26] = experiment: Mortality by day 5 expressed as number of mice died to the total treated at dose 50 mg/kg in exp2; 0/6; assay type: ADME, organism-based; design: dose 50 mg/kg; settings: in vivo
Mus musculus [27] = experiment: Median survival time of the treated control groups, in which there are no 30-day survivors at dose 100 mg/kg in exp1; assay type: functional
Mus musculus [28] = experiment: Median survival time of the untreated control groups, in which there are no 30-day survivors at dose 100 mg/kg in exp1; assay type: functional
Mus musculus [29] = experiment: Mortality by day 5 expressed as number of mice died to the total treated at dose 12 mg/kg in exp2; 0/6; assay type: ADME, organism-based; design: dose 12 mg/kg; settings: in vivo
Mus musculus [30] = experiment: Mortality by day 5 expressed as number of mice died to the total treated at dose 100 mg/kg in exp1; 0/6; assay type: ADME, organism-based; design: dose 100 mg/kg; settings: in vivo
Mus musculus [31] = experiment: Median survival time of the untreated control groups, in which there are no 30-day survivors at dose 12 mg/kg in exp2; assay type: functional
[32] = Ratio of median survival times for non-survivors at dose 50 mg/kg in exp1; assay type: functional; design: unit: %; how it was run: as §1
Mus musculus [33] = experiment: Median survival time of the treated control groups, in which there are no 30-day survivors at dose 25 mg/kg in exp1; assay type: functional
[34] = Median survival time of the treated control groups, in which there are no 30-day survivors at dose 50 mg/kg in exp1; assay type: functional
Mus musculus [35] = experiment: Median survival time of the untreated control groups, in which there are no 30-day survivors at dose 200 mg/kg in exp1; assay type: functional
Mus musculus [36] = experiment: Ratio of median survival times for non-survivors at dose 50 mg/kg in exp2; assay type: functional; how it was run: as §1
Mus musculus [37] = experiment: Change in weight by day 5, obtained by subtracting treated groups of animals minus control groups of animals at dose 12 mg/kg in exp2; assay type: functional; how it was run: as §2
Mus musculus [38] = experiment: Median survival time of the untreated control groups, in which there are no 30-day survivors at dose 25 mg/kg in exp1; assay type: functional
Mus musculus [39] = experiment: Ratio of number of 30-day survivors to the total treated mice at dose 100 mg/kg in exp2*-toxic; 1/6; assay type: ADME, organism-based; design: dose 100 mg/kg; settings: in vivo, 720 h
[40] = Ratio of number of 30-day survivors to the total treated mice at dose 100 mg/kg in exp1; 1/6; assay type: functional
Mus musculus [41] = experiment: Change in weight by day 5, obtained by subtracting treated groups of animals minus control groups of animals at dose 25 mg/kg in exp1.; assay type: functional; how it was run: as §2
[42] = Ratio of median survival times for non-survivors at dose 200 mg/kg in exp1; t= toxic; assay type: ADME, organism-based; design: dose 200 mg/kg; settings: in vivo; how it was run: as §1

## CS(=O)(=O)CS(=O)(=O)OCCBr
Mus musculus [1]
  Mortality: 0
[2]
  Ratio: 0
Mus musculus [3]
  Change in weight: -4.7
[4]
  Ratio: 123
Mus musculus [5]
  Change in weight: -5.4
Mus musculus [6]
  Mortality: 0
[7]
  Ratio: 224
Mus musculus [8]
  Mortality: 5
Mus musculus [9]
  Change in weight: -1.5
Mus musculus [10]
  Mortality: 2
[11]
  Median survival time: 18
[12]
  Median survival time: 13
Mus musculus [13]
  Change in weight: -1.8
Mus musculus [14]
  Change in weight: -2.1
Mus musculus [15]
  Median survival time: 7
[16]
  Ratio: 54
[17]
  Median survival time: 10.5
Mus musculus [18]
  Median survival time: 16
Mus musculus [19]
  Mortality: 0
Mus musculus [20]
  Median survival time: 13
[21]
  Ratio: 136
Mus musculus [22]
  Median survival time: 12.8
[23]
  Ratio: 0
Mus musculus [24]
  Change in weight: -2.9
[25]
  Ratio: 98
Mus musculus [26]
  Mortality: 0
Mus musculus [27]
  Median survival time: 23.5
Mus musculus [28]
  Median survival time: 10.5
Mus musculus [29]
  Mortality: 0
Mus musculus [30]
  Mortality: 0
Mus musculus [31]
  Median survival time: 13
[32]
  Ratio: 159
Mus musculus [33]
  Median survival time: 14.3
[34]
  Median survival time: 16.7
Mus musculus [35]
  Median survival time: 10.5
Mus musculus [36]
  Ratio: 138
Mus musculus [37]
  Change in weight: 0.3
Mus musculus [38]
  Median survival time: 10.5
Mus musculus [39]
  Ratio: 1
[40]
  Ratio: 1
Mus musculus [41]
  Change in weight: -0.8
[42]
  Ratio: Toxic
